These results are taken from ChEMBL document CHEMBL1152495, “Synthesis and antimicrobial studies of novel methylene bridged benzisoxazolyl imidazo[2,1-b][1,3,4]thiadiazole derivatives” (2009).

What all share (assay type): functional
For test [1], the system named is Staphylococcus aureus. The test is described as follows: Antibacterial activity against Staphylococcus aureus ATCC 25923 at 100 ug/ml after 24 hrs by agar well diffusion method. To be noted: ATCC 25923, 24 h, read-out: IZ. Summed up: (§1)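 Agar well diffusion on Mueller Hinton agar (20 mL per dish), seeded homogeneously with liquid bacterial culture by spread plating. Samples loaded directly into wells, dimethylformamide as solvent control, ampicillin as reference drug. Plates incubated at 37 °C for 24 h. All determinations done in triplicate.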

For test [2], the system named is Bacillus subtilis. As to the kind of experiment: Antibacterial activity against Bacillus subtilis ATCC 6633 at 100 ug/ml after 24 hrs by agar well diffusion method. To be noted: ATCC 6633, 24 h, read-out: IZ. The essentials:
as §1
(In general: A growth-free zone around the sample is the usual read-out of agar diffusion tests.)

Test [3] has as its system Escherichia coli. The test is described as follows: Antibacterial activity against Escherichia coli ATCC 35218 at 100 ug/ml after 24 hrs by agar well diffusion method. As to conditions: ATCC 35218, 24 h, read-out: IZ. The essentials: as §1
Test [4] relates to Pseudomonas aeruginosa. The test is described as follows: Antibacterial activity against Pseudomonas aeruginosa ATCC 10145 at 100 ug/ml after 24 hrs by agar well diffusion method. As to conditions: ATCC 10145, 24 h, read-out: IZ. Summed up:
as §1

For test [5], the system named is Candida albicans. The test is described as follows: Antifungal activity against Candida albicans at 100 ug/ml after 72 hrs by agar well diffusion method. As to conditions: read-out: IZ. Summed up:
(§2)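 Fungi grown on Potato Dextrose Agar (20 mL per dish), seeded homogeneously with liquid culture by spread plating. Samples loaded directly into agar wells, with dimethylformamide as solvent control and clotrimazole as reference drug. Plates incubated at 25 °C for 72 h, triplicate determinations.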

The test system of test [6] is Aspergillus fumigatus. As to the kind of experiment: Antifungal activity against Aspergillus fumigatus at 100 ug/ml after 72 hrs by agar well diffusion method. To be noted: read-out: IZ. Summed up: as §2
Test [7] relates to Staphylococcus aureus. The test is described as follows: Antibacterial activity against Staphylococcus aureus ATCC 25923 after 24 hrs by agar well diffusion method. As to conditions: ATCC 25923, 24 h. The essentials:
as §1

For test [8], the system named is Bacillus subtilis. The test is described as follows: Antibacterial activity against Bacillus subtilis ATCC 6633 after 24 hrs by agar well diffusion method. As to conditions: ATCC 6633, 24 h. Summed up: as §1
Test [9] concerns Escherichia coli. As to the kind of experiment: Antibacterial activity against Escherichia coli ATCC 35218 after 24 hrs by agar well diffusion method. To be noted: ATCC 35218, 24 h. Summed up:
as §1

Test [10] relates to Pseudomonas aeruginosa. The test is described as follows: Antibacterial activity against Pseudomonas aeruginosa ATCC 10145 after 24 hrs by agar well diffusion method. To be noted: ATCC 10145, 24 h. The essentials: as §1
Test [11] deals with Candida albicans. The test is described as follows: Antifungal activity against Candida albicans after 72 hrs by agar well diffusion method. The essentials:
as §2

Test [12] has as its system Aspergillus fumigatus. As to the kind of experiment: Antifungal activity against Aspergillus fumigatus after 72 hrs by agar well diffusion method. The essentials:
as §2

≈ marks a conversion by molar mass, not a printed value.

Take `N#CSc1c(-c2ccc(Cl)cc2)nc2sc(Cc3noc4ccccc34)nn12`: the zone of inhibition at 100 µg/mL was found to be 18 mm in test [1]; 17 mm in test [2]; 16 mm in test [3]; 19 mm in [4]; 15 mm in test [5]; 11 mm in [6]. The minimal inhibitory concentration (MIC) (commonly the lowest concentration found to suppress growth) came to 1 µg/mL (≈ 2.36 µM) in [7]; 1 µg/mL (≈ 2.36 µM) in test [8]; 2 µg/mL (≈ 4.72 µM) in test [9]; 1.5 µg/mL (≈ 3.54 µM) in test [10]; 3 µg/mL (≈ 7.08 µM) in test [11]; 4 µg/mL (≈ 9.44 µM) in [12].
In the case of `O=Nc1c(-c2cc3ccccc3oc2=O)nc2sc(Cc3noc4ccccc34)nn12`, the zone of inhibition at 100 µg/mL was found to be 14 mm in test [1]; 15 mm in test [2]; 12 mm in test [3]; 14 mm in [4]; 15 mm in [5]; 12 mm in test [6]. Besides, the minimum inhibitory concentration (MIC) came to 1.5 µg/mL (≈ 3.49 µM) in test [7]; 1.5 µg/mL (≈ 3.49 µM) in [8]; 3 µg/mL (≈ 6.99 µM) in test [9]; 2.5 µg/mL (≈ 5.82 µM) in test [10]; 3 µg/mL (≈ 6.99 µM) in test [11]; 3.5 µg/mL (≈ 8.15 µM) in [12].
Take `N#CSc1c(-c2ccc([N+](=O)[O-])cc2)nc2sc(Cc3noc4ccccc34)nn12`: the zone of inhibition at 100 µg/mL in test [1] worked out at 9 mm; in [2], 8 mm; in test [3], 7 mm; in test [4] it was 10 mm; in [5] it was 11 mm; in test [6] it was 9 mm. The MIC stood at 2 µg/mL (≈ 4.6 µM) in test [7]; 2.5 µg/mL (≈ 5.75 µM) in [8]; 4 µg/mL (≈ 9.21 µM) in test [9]; 3 µg/mL (≈ 6.91 µM) in test [10]; 3.5 µg/mL (≈ 8.06 µM) in [11]; 3.5 µg/mL (≈ 8.06 µM) in [12].
As for `COc1ccc(-c2nc3sc(Cc4noc5ccccc45)nn3c2SC#N)cc1`, the zone of inhibition at 100 µg/mL in test [1] is 9 mm; in [2], 15 mm; in test [3] it was 13 mm; in test [4], 19 mm; in test [5], 20 mm; in test [6], 16 mm. Also, the minimum inhibitory concentration (MIC) worked out at 2 µg/mL (≈ 4.77 µM) in [7]; 1 µg/mL (≈ 2.38 µM) in [8]; 3 µg/mL (≈ 7.15 µM) in [9]; 1.5 µg/mL (≈ 3.58 µM) in test [10]; 2.5 µg/mL (≈ 5.96 µM) in test [11]; 2.5 µg/mL (≈ 5.96 µM) in test [12].
In the case of `N#CSc1c(-c2ccccc2)nc2sc(Cc3noc4ccccc34)nn12`, the zone of inhibition at 100 µg/mL in test [1] is 16 mm; in test [2] it was 14 mm; in test [3], 12 mm; in [4], 17 mm; in test [5], 12 mm; in test [6], 15 mm. The minimum inhibitory concentration (MIC) in test [7] came out at 1.5 µg/mL (≈ 3.85 µM); in [8] it was 1.5 µg/mL (≈ 3.85 µM); in test [9], 3 µg/mL (≈ 7.7 µM); in test [10] it was 2 µg/mL (≈ 5.14 µM); in [11], 3.5 µg/mL (≈ 8.99 µM); in test [12], 2.5 µg/mL (≈ 6.42 µM).
For the compound `O=Nc1c(-c2ccc([N+](=O)[O-])cc2)nc2sc(Cc3noc4ccccc34)nn12`, the zone of inhibition at 100 µg/mL is 12 mm in test [1]; 14 mm in test [2]; 9 mm in test [3]; 11 mm in test [4]; 17 mm in test [5]; 11 mm in test [6]. The MIC in test [7] is 1.5 µg/mL (≈ 3.69 µM); in [8], 1.5 µg/mL (≈ 3.69 µM); in test [9], 3.5 µg/mL (≈ 8.61 µM); in test [10] it was 3 µg/mL (≈ 7.38 µM); in test [11], 2.5 µg/mL (≈ 6.15 µM); in test [12], 4 µg/mL (≈ 9.84 µM).
Regarding `O=Nc1c(-c2ccc(Cl)cc2)nc2sc(Cc3noc4ccccc34)nn12`, the zone of inhibition at 100 µg/mL is 10 mm in [1]; 14 mm in test [2]; 13 mm in test [3]; 15 mm in [4]; 15 mm in [5]; 17 mm in [6]. Also, the minimal inhibitory concentration (MIC) in test [7] stood at 2 µg/mL (≈ 5.05 µM); in [8] it was 1.5 µg/mL (≈ 3.79 µM); in [9] it was 3 µg/mL (≈ 7.58 µM); in test [10], 2.5 µg/mL (≈ 6.32 µM); in test [11], 3 µg/mL (≈ 7.58 µM); in test [12], 2.5 µg/mL (≈ 6.32 µM).
As for `COc1ccc(-c2nc3sc(Cc4noc5ccccc45)nn3c2N=O)cc1`, the zone of inhibition at 100 µg/mL came out at 13 mm in [1]; 11 mm in test [2]; 16 mm in test [3]; 8 mm in test [4]; 14 mm in [5]; 10 mm in test [6]. Besides, the minimal inhibitory concentration (MIC) in [7] was found to be 1.5 µg/mL (≈ 3.83 µM); in [8] it was 3 µg/mL (≈ 7.66 µM); in test [9] it was 2 µg/mL (≈ 5.11 µM); in test [10], 3.5 µg/mL (≈ 8.94 µM); in test [11] it was 3 µg/mL (≈ 7.66 µM); in [12], 4 µg/mL (≈ 10.2 µM).
For `N#CSc1c(-c2ccc(Br)cc2)nc2sc(Cc3noc4ccccc34)nn12`, the zone of inhibition at 100 µg/mL in test [1] worked out at 12 mm; in test [2], 14 mm; in [3] it was 15 mm; in [4], 18 mm; in test [5], 14 mm; in [6], 12 mm. The minimum inhibitory concentration (MIC) in test [7] is 1.5 µg/mL (≈ 3.2 µM); in test [8] it was 2 µg/mL (≈ 4.27 µM); in [9], 2 µg/mL (≈ 4.27 µM); in test [10], 2 µg/mL (≈ 4.27 µM); in test [11], 3 µg/mL (≈ 6.41 µM); in [12], 4 µg/mL (≈ 8.54 µM).
For the compound `N#CSc1c(-c2cc3ccccc3oc2=O)nc2sc(Cc3noc4ccccc34)nn12`, the zone of inhibition at 100 µg/mL in test [1] was 14 mm; in test [2], 15 mm; in test [3], 14 mm; in [4], 16 mm; in test [5] it was 12 mm; in test [6] it was 19 mm. Also, the MIC in [7] came out at 1.5 µg/mL (≈ 3.28 µM); in [8] it was 1 µg/mL (≈ 2.19 µM); in [9], 3.5 µg/mL (≈ 7.65 µM); in test [10], 2 µg/mL (≈ 4.37 µM); in [11], 3.5 µg/mL (≈ 7.65 µM); in test [12] it was 2 µg/mL (≈ 4.37 µM).
In the case of `O=Nc1c(-c2ccc(Br)cc2)nc2sc(Cc3noc4ccccc34)nn12`, the zone of inhibition at 100 µg/mL amounted to 16 mm in test [1]; 12 mm in [2]; 14 mm in test [3]; 12 mm in test [4]; 17 mm in test [5]; 15 mm in [6]. The MIC in [7] was found to be 1 µg/mL (≈ 2.27 µM); in test [8], 2.5 µg/mL (≈ 5.68 µM); in [9] it was 2 µg/mL (≈ 4.54 µM); in test [10], 3 µg/mL (≈ 6.81 µM); in test [11] it was 2.5 µg/mL (≈ 5.68 µM); in test [12], 2.5 µg/mL (≈ 5.68 µM).
